According to ChEMBL document CHEMBL3272249, “Esters of N-tert-butylarterenol. Long-acting new bronchodilators with reduced cardiac effects” (J Med Chem, 1976):

Assays:
Canis familiaris [1] = assay: Cardiotoxicity in spontaneously respiring dog assessed as time of increase in heart rate at 20 to 100 mg/kg, iv relative to control; type: toxicity, organism-based, Canis lupus familiaris; set-up: dose 20-100 mg/kg, route intravenous; details: in vivo
In short: (§1)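 Anesthetized, spontaneously respiring dogs. Heart rate was taken from a lead II EKG, and blood pressure from the right femoral artery by transducer. The increase in heart rate (beats/min) was scored on a graded scale with more than 4 dogs per dose, and its duration was recorded. Drugs were dissolved fresh in distilled water, diluted in physiological saline and kept on ice.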

Canis familiaris [2] = assay: Bronchodilator activity in dog assessed as time of inhibition of carbachol or histamine-induced bronchoconstriction at 400 to 800 mg/kg, it relative to control; type: functional, Canis lupus familiaris; details: dose mg/kg 400-800; route endotracheal
In short: (§2)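 Dog airway model: anesthetized, cannulated via a nonbreathing valve, with airway pressure changes recorded after iv carbachol (2–4 μg/kg) or histamine diphosphate (20–50 μg/kg) challenge, each agonist in different animals. Compounds were given iv, intraduodenally or intratracheally from fresh aqueous stocks diluted in saline. Duration (h) of inhibition of induced bronchoconstriction was followed, and the two agonist datasets were pooled.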

Canis familiaris [3] = assay: Bronchodilator activity in dog assessed as time of inhibition of carbachol or histamine-induced bronchoconstriction at 20 to 100 mg/kg, iv relative to control; type: functional, Canis lupus familiaris; details: dose mg/kg 20-100; in short: as §2
Canis familiaris [4] = assay: Bronchodilator activity in dog assessed as time of inhibition of carbachol or histamine-induced bronchoconstriction at 50 to 100 mg/kg, id relative to control; type: functional, Canis lupus familiaris; details: dose mg/kg 50-100; route intraduodenal
In short: (§3)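 Anesthetized dogs with an airway cannula and a nonbreathing valve. Bronchoconstriction was induced by iv carbachol (2–4 μg/kg) or histamine diphosphate (20–50 μg/kg) and read as change in airway pressure by transducer. Each compound was tested against both agonists in different dogs, and the results were combined and averaged. Effect is % inhibition of control constriction, with at least three dogs per dose. Drugs were dissolved fresh in distilled water, diluted in saline and kept on ice.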

Canis familiaris [5] = assay: Cardiotoxicity in spontaneously respiring dog assessed as degree of increase in heart rate at 20 to 100 mg/kg, iv relative to control; type: toxicity, organism-based, Canis lupus familiaris; set-up: dose 20-100 mg/kg, route intravenous; details: in vivo; in short: as §1
Canis familiaris [6] = assay: Bronchodilator activity in dog assessed as degree of inhibition of carbachol or histamine-induced bronchoconstriction at 400 to 800 mg/kg, it relative to control; type: functional, Canis lupus familiaris; details: dose mg/kg 400-800; route endotracheal
In short: (§4)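 Anesthetized dogs, trachea cannulated with a nonbreathing valve. Bronchoconstriction induced by iv carbachol (2–4 μg/kg) or histamine diphosphate (20–50 μg/kg) in separate animals, and airway pressure recorded by transducer. Drug stocks were made fresh in distilled water, diluted in saline and kept on ice. Read-out was percent inhibition of control constriction, averaged over at least three dogs per dose at the higher dose. Carbachol and histamine data were combined.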

Canis familiaris [7] = assay: Bronchodilator activity in dog assessed as degree of inhibition of carbachol or histamine-induced bronchoconstriction at 20 to 100 mg/kg, iv relative to control; type: functional, Canis lupus familiaris; details: dose mg/kg 20-100; in short: as §4
Canis familiaris [8] = assay: Bronchodilator activity in dog assessed as degree of inhibition of carbachol or histamine-induced bronchoconstriction at 50 to 100 mg/kg, id relative to control; type: functional, Canis lupus familiaris; details: dose mg/kg 50-100; route intraduodenal; in short: as §4
Canis familiaris [9] = assay: Bronchodilator activity in dog assessed as time of inhibition of carbachol or histamine-induced bronchoconstriction at 5 mg/kg, iv relative to control; type: functional, Canis lupus familiaris; in short: as §3
Canis familiaris [10] = assay: Bronchodilator activity in dog assessed as time of inhibition of carbachol or histamine-induced bronchoconstriction at 50 mg/kg, id relative to control; type: functional, Canis lupus familiaris; details: route intraduodenal; in short: as §3
Canis familiaris [11] = assay: Bronchodilator activity in dog assessed as degree of inhibition of carbachol or histamine-induced bronchoconstriction at 5 mg/kg, iv relative to control; type: functional; details: Canis lupus familiaris; in short: as §4
Canis familiaris [12] = assay: Bronchodilator activity in dog assessed as degree of inhibition of carbachol or histamine-induced bronchoconstriction at 50 mg/kg, id relative to control; type: functional; details: Canis lupus familiaris, route intraduodenal; in short: as §4
Canis familiaris [13] = assay: Cardiotoxicity in spontaneously respiring dog assessed as degree of increase in heart rate at 200 mg/kg, iv relative to control; type: toxicity, organism-based, Canis lupus familiaris; set-up: dose 200 mg/kg, route intravenous; details: in vivo; in short: as §1
Canis familiaris [14] = assay: Cardiotoxicity in spontaneously respiring dog assessed as time of increase in heart rate at 200 mg/kg, iv relative to control; type: toxicity, organism-based, Canis lupus familiaris; set-up: dose 200 mg/kg, route intravenous; details: in vivo; in short: as §1
Canis familiaris [15] = assay: Bronchodilator activity in dog assessed as time of inhibition of carbachol or histamine-induced bronchoconstriction at 200 mg/kg, iv relative to control; type: functional, Canis lupus familiaris; in short: as §2
Canis familiaris [16] = assay: Bronchodilator activity in dog assessed as time of inhibition of carbachol or histamine-induced bronchoconstriction at 100 to 200 mg/kg, id relative to control; type: functional, Canis lupus familiaris; details: dose mg/kg 100-200; route intraduodenal; in short: as §2
Canis familiaris [17] = assay: Bronchodilator activity in dog assessed as time of inhibition of carbachol or histamine-induced bronchoconstriction at 430 to 860 mg/kg, it relative to control; type: functional, Canis lupus familiaris; details: dose mg/kg 430-860; route endotracheal; in short: as §3
Canis familiaris [18] = assay: Bronchodilator activity in dog assessed as degree of inhibition of carbachol or histamine-induced bronchoconstriction at 200 mg/kg, iv relative to control; type: functional; details: Canis lupus familiaris; in short: as §4
Canis familiaris [19] = assay: Bronchodilator activity in dog assessed as degree of inhibition of carbachol or histamine-induced bronchoconstriction at 100 to 200 mg/kg, id relative to control; type: functional, Canis lupus familiaris; details: dose mg/kg 100-200; route intraduodenal; in short: as §4
Canis familiaris [20] = assay: Bronchodilator activity in dog assessed as degree of inhibition of carbachol or histamine-induced bronchoconstriction at 430 to 860 mg/kg, it relative to control; type: functional, Canis lupus familiaris; details: dose mg/kg 430-860; route endotracheal; in short: as §4
Canis familiaris [21] = assay: Cardiotoxicity in spontaneously respiring dog assessed as degree of increase in heart rate at 100 to 200 mg/kg, iv relative to control; type: toxicity, organism-based, Canis lupus familiaris; set-up: dose 100-200 mg/kg, route intravenous; details: in vivo; in short: as §1
Canis familiaris [22] = assay: Cardiotoxicity in spontaneously respiring dog assessed as time of increase in heart rate at 100 to 200 mg/kg, iv relative to control; type: toxicity, organism-based, Canis lupus familiaris; set-up: dose 100-200 mg/kg, route intravenous; details: in vivo; in short: as §1
Canis familiaris [23] = assay: Bronchodilator activity in dog assessed as time of inhibition of carbachol or histamine-induced bronchoconstriction at 100 to 200 mg/kg, iv relative to control; type: functional, Canis lupus familiaris; details: dose mg/kg 100-200; in short: as §2
Canis familiaris [24] = assay: Bronchodilator activity in dog assessed as degree of inhibition of carbachol or histamine-induced bronchoconstriction at 100 to 200 mg/kg, iv relative to control; type: functional, Canis lupus familiaris; details: dose mg/kg 100-200; in short: as §4

## CC(C)(C)NC[C@H](O)c1ccc(OC(=O)C(C)(C)C)c(OC(=O)C(C)(C)C)c1.Cl
Canis familiaris [1]
  Time: < 2 h
Canis familiaris [2]
  Time: <2 h
Canis familiaris [3]
  Time: 3 h
Canis familiaris [4]
  Time: 3 h
Canis familiaris [5]
  Activity: 20 beats/min
Canis familiaris [6]
  inhibition (INH): 45%
Canis familiaris [7]
  inhibition (INH): >70%
Canis familiaris [8]
  inhibition (INH): >70%

## CC(C)(C)NC[C@H](O)c1ccc(OC(=O)C2(C)CC2)c(OC(=O)C2(C)CC2)c1.Cl
Canis familiaris [9]
  Time: <1 h
Canis familiaris [10]
  Time: 2 h
Canis familiaris [11]
  inhibition in vivo at 5 mg/kg: 45%
Canis familiaris [12]
  inhibition in vivo at 50 mg/kg: 45%

## CC(C)(C)CC(=O)Oc1ccc([C@@H](O)CNC(C)(C)C)cc1OC(=O)CC(C)(C)C.Cl
Canis familiaris [13]
  Activity: 20%
Canis familiaris [14]
  Time: < 1 h
Canis familiaris [15]
  Time: >4 h
Canis familiaris [16]
  Time: <5 h
Canis familiaris [17]
  Time: <3 h
Canis familiaris [18]
  inhibition in vivo at 200 mg/kg: > 70%
Canis familiaris [19]
  inhibition (INH): 45%
Canis familiaris [20]
  inhibition (INH): 20%

## CC(C)(C)NC[C@H](O)c1ccc(OC(=O)C2CCCCC2)c(OC(=O)C2CCCCC2)c1.Cl
Canis familiaris [21]
  Activity: 20%
Canis familiaris [22]
  Time: < 3 h
Canis familiaris [23]
  Time: <5 h
Canis familiaris [24]
  inhibition (INH): 45%
